# Laboratory results taken from publication PMC12900291 (European journal of medicinal chemistry, 2025).
# Several values for one entry are separate records, joined by “and”; a condition that tells them apart may be missing. Equal entries are not always repeated. Entries after “also recorded” stand apart in the source; their conditions may differ.
# Columns and labels:
# HEK-293 cells = assay: Cell viability; type: cell-based; details: read-out: Cell viability IC50, 72 h exposure, MTT
# Method in brief: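 HEK-293.2sus cells were seeded at 9.6 × 10^3 cells/well and given a concentration gradient of test compound for 72 h at 37 °C, 5% CO2. MTT (0.5 mg/mL) was added for 3–4 h, medium removed, formazan dissolved in DMSO (15 min shaking, 21 °C), and A595 read. Cell-free background was subtracted, values taken relative to DMSO controls, and IC50 fitted by nonlinear least squares. n = 3–6.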
# SERCA2a [1] = target: T1, SERCA2a (Sus scrofa, UniProt P11607); assay: NADH-coupled enzyme-linked Ca2+-ATPase activity assay in cardiac SR vesicles; type: biochemical, porcine; details: for EC50 / Ca2+-ATPase [Ca2+]MAX % effect / Ca2+-ATPase [Ca2+]MID % effect: cardiac SR; for Max increase (%): Ca2+-ATPase activity, vs no compound, mean±SD, n=4-6
# SERCA2a [2] = target: T1, SERCA2a; assay: oxalate-based Ca2+-uptake; type: biochemical, porcine; details: cardiac SR
# Method in brief: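 Porcine left-ventricular SR vesicles (30 μg/mL) were prepared by differential centrifugation. Buffer: 50 mM MOPS, 100 mM KCl, 30 mg/mL sucrose, 10 mM potassium oxalate, 2 μM Fluo-4, free Ca2+ at pCa 8.0, 6.2 or 5.4, test compound 0.048–50 μM (two-fold series). Incubation 20 min at 22 °C, dark; 5 mM MgATP start; Fluo-4 decrease (ex 485/em 520 nm) tracked 15 min. Basal pCa 8.0 rate subtracted; Hill fit gives EC50 and % effect.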
# Intrinsic clearance = type: in vitro ADME, human; details: for Thalf: human liver S9 0.5 mg/mL, 1 μM compound, NADPH, 37 °C; for microsomal CLint at 1 μM: human, liver S9 fraction, pH 7.4
# SERCA2a [3] = target: T1, SERCA2a; details: earlier HTS study; cited from earlier work
# SERCA2a [4] = target: T1, SERCA2a; details: earlier HTS study; cited from earlier work; remark: listed apart in the source
# cardiomyocytes = details: cited from earlier work
# SERCA1a = assay: NADH-coupled Ca2+-ATPase activity assay in skeletal SR vesicles; type: biochemical, rabbit; details: Table 5 vs Table S2
# Method in brief: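 Light SR came from rabbit skeletal white muscle by differential centrifugation and sucrose gradient. NADH-coupled assay: 4 μg/mL SR in 50 mM MOPS pH 7.0, 100 mM KCl, 1 mM EGTA, 0.2 mM NADH, 1 mM PEP, 10 IU/mL PK and LDH, 7 μM A23187, pCa 5.4/6.2/8.0. Test compound (0.048–50 μM) 20 min; 5 mM MgATP start; A340. pCa 8.0 rate subtracted; Hill fit gives EC50 and maximal % effect.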
# [5] = Solubility assay in phosphate buffer, LC-MS/MS; type: physicochemical; details: 50 mM phosphate buffer pH 7.4, 37 °C, 12 h
# [6] = Ca2+-ATPase [Ca2+]MAX EC50 (μM), [Ca2+]MAX (pCa 5.4)
# [7] = Ca2+-ATPase [Ca2+]MID EC50 (μM), [Ca2+]MID (pCa 6.2)
# [8] = Ca2+-Uptake [Ca2+]MAX EC50 (μM), [Ca2+]MAX (pCa 5.4)
# [9] = Ca2+-Uptake [Ca2+]MID EC50 (μM), [Ca2+]MID (pCa 6.2)
# T1 sequence (P11607 1-997 isoform P11607-2): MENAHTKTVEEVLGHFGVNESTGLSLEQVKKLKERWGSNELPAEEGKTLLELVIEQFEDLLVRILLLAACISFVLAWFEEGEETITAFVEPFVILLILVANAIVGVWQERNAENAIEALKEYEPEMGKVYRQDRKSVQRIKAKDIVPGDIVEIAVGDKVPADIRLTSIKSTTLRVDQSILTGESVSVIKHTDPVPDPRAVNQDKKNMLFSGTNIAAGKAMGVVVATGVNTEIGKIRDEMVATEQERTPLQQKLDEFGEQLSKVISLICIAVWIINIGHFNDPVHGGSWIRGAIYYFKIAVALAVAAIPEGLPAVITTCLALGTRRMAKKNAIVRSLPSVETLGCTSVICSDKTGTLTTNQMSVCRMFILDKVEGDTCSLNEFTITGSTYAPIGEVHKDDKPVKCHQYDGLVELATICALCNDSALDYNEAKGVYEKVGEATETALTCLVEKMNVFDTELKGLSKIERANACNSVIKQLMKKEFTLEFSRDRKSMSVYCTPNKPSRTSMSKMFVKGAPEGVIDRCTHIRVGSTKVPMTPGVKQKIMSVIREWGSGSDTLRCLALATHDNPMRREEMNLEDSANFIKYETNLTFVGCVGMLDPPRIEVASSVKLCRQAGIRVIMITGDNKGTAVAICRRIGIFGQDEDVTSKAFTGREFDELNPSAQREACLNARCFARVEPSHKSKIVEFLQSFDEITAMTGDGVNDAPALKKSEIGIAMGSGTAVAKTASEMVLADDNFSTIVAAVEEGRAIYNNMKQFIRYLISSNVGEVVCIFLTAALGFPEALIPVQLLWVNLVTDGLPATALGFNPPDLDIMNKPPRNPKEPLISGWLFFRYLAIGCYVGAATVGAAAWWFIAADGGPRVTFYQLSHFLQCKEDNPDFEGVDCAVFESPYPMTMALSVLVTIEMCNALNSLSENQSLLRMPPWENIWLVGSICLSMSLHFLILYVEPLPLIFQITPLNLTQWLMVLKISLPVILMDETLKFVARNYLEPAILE
SMILES,IC50 (HEK-293 cells) [µM],EC50 (SERCA2a [1]; [6]) [µM],EC50 (SERCA2a [1]; [7]) [µM],Max increase (%) (SERCA2a [1]; [Ca2+]MAX (pCa 5.4)),EC50 (SERCA2a [2]; [8]) [µM],EC50 (SERCA2a [2]; [9]) [µM],Thalf (Intrinsic clearance) [min],microsomal CLint at 1 μM (Intrinsic clearance) [µL/min/mg],activation of SERCA2a ATPase activity (SERCA2a [3]) [%],activation of SERCA2a Ca2+-uptake (SERCA2a [4]) [%],SR Ca2+ load / Ca2+ dynamics (cardiomyocytes),Ca2+-Uptake [Ca2+]MAX % effect (SERCA2a [2]; [Ca2+]MAX (pCa 5.4)) [%],Ca2+-Uptake [Ca2+]MAX EC50 (μM) (SERCA2a [2]; [Ca2+]MAX (pCa 5.4)),Ca2+-ATPase [Ca2+]MAX % effect (SERCA2a [1]; [Ca2+]MAX (pCa 5.4)) [%],Ca2+-ATPase [Ca2+]MID % effect (SERCA2a [1]; [Ca2+]MID (pCa 6.2)) [%],Ca2+-Uptake [Ca2+]MID % effect (SERCA2a [2]; [Ca2+]MID (pCa 6.2)) [%],"selectivity for SERCA1a (vs SERCA2a), ATPase activity (SERCA1a; [Ca2+]MID)",Solubility [5] [mg/mL],"selectivity for SERCA2a relative to SERCA1a, higher efficacy, ATPase activity (SERCA1a; [Ca2+]MAX)"
"Cc1ccc2cccc(NC(=O)c3ccc(OC(C)C)cc3)c2n1 [CDN1163, reference compound]",63,–,–,–,–,–,–,–,–,–,–,–,–,–,–,–,–,–,–
"CCCN(Cc1ccccc1OC)C(=O)c1cc(C)c(C)s1 [Compound 1, N-(2-Methoxybenzyl)-4,5-dimethyl-N-propylthiophene-2-carboxamide]",–,5.3 ± 1.8,6 ± 1.2,57% and 57±13%,1.1 ± 0.73,0.46 ± 0.35,97.6,14 ± 1.1,58,24,increase SR Ca^2+ load; also recorded: increased Ca^2+ dynamics and Ca^2+ load,–,–,–,–,–,–,–,–
"CCCN(Cc1ccccc1OC)C(=O)c1cc2c(s1)CCCC2 [Compound 8, N-(2-Methoxybenzyl)-N-propyl-4,5,6,7-tetrahydrobenzo[b]thiophene-2-carboxamide]",29 ± 18,3.3 ± 0.5,3.6 ± 2.8,45% and 45±10%,1.1 ± 0.45,> 50,20.1,73 ± 9.3,–,–,–,8.8±2.3,unchanged,–,–,–,–,–,–
"CCCN(Cc1ccccc1OC)C(=O)c1cccc(C(F)(F)F)c1 [Compound 21, N-(2-Methoxybenzyl)-N-propyl-3-(trifluoromethyl)benzamide]",31 ± 16,5.1 ± 2.1,5.3 ± 1.3,40±14%,1.5 ± 0.33,1 ± 0.86,10.3,133 ± 11,–,–,–,15±5.9,increased,40±14,25±7.4,7.0±3.7,at least 8 fold,–,–
"CCCN(Cc1ccccc1OC)C(=O)c1ccc(F)c(Br)c1 [Compound 25, 3-Bromo-4-fluoro-N-(2-methoxybenzyl)-N-propylbenzamide]",–,4 ± 2.1,3.7 ± 0.73,53% and 53±7.7%,0.8 ± 0.57,0.89 ± 0.4,74.5,15 ± 7.2,–,–,–,–,decreased,–,–,–,–,0.507 ± 0.007,–
"CCN(Cc1ccccc1OC)C(=O)c1cc(C)c(C)s1 [Compound 32, N-Ethyl-N-(2-methoxybenzyl)-4,5-dimethylthiophene-2-carboxamide]",–,6.3 ± 1.8,4.6 ± 2,43±6.7%,0.77 ± 0.57,0.91 ± 0.85,34.7,37 ± 6.2,–,–,–,13±5.7,decreased,43±6.7,24±6.0,6.0±1.6,–,–,at least 8 fold
"CCCCN(Cc1ccccc1OC)C(=O)c1cc(C)c(C)s1 [Compound 33, N-Butyl-N-(2-methoxybenzyl)-4,5-dimethylthiophene-2-carboxamide]",–,4 ± 0.8,3 ± 1,72% and 72±8.5%,1.1 ± 0.35,0.63 ± 0.21,16.6,83 ± 4.2,–,–,–,22±5.6,unchanged,72±8.5,23±6.0,15±7.0,–,–,–
